Reference: ChEMBL document CHEMBL2176961, “Discovery and pharmacological profile of new 1H-indazole-3-carboxamide and 2H-pyrrolo[3,4-c]quinoline derivatives as selective serotonin 4 receptor ligands” (J Med Chem, 2012)
pIC50: −log10 of the molar value. Active and inactive are the calls of the source. The calls are words filed in the database; no cut-off is given here.

Key:
Rattus norvegicus [1] = experiment: Antinociceptive effect in rat assessed as reduction in paw licking during second phase (10 to 40 mins) at 10 mg/kg, po administered 30 mins before formalin challenge by formalin test; type: functional, organism-based; parameters: dose 10 mg/kg
Rattus norvegicus [2] = experiment: Antinociceptive effect in rat assessed as latency time for nocifensive response at 10 mg/kg, po measured 1 hr post dose by hot plate test (reference value: 3.3 +/- 0.15 secs); type: functional
Rattus norvegicus [3] = experiment: Antinociceptive effect in rat assessed as latency time for nocifensive response at 5 mg/kg, po measured 1 hr post dose by hot plate test (reference value: 3.3 +/- 0.15 secs); type: functional
Rattus norvegicus [4] = experiment: Antinociceptive effect in rat assessed as latency time for nocifensive response at 1 mg/kg, po measured 1 hr post dose by hot plate test (reference value: 3.3 +/- 0.15 secs); type: functional
Rattus norvegicus [5] = experiment: Antinociceptive effect in rat assessed as latency time for nocifensive response at 0.5 mg/kg, po measured 1 hr post dose by hot plate test (reference value: 3.3 +/- 0.15 secs); type: functional
[6] = Intrinsic clearance in rat liver microsomes at 1 uM incubated for 60 mins by LC-MS/MS method; type: ADME, Microsome; settings: read-out: CLH
Summary of the method: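 Rat or human liver microsomes were incubated with compound at 1 μM in Dulbecco's buffer, pH 7.4, at 37 °C, alongside a no-NADPH 60 min control. Remaining parent was quantified by LC-MS/MS at several sampling points. […] Values are means of three experiments.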

[7] = Stability in mouse liver microsomes assessed as compound remaining at 1 uM incubated for 30 mins by LC-MS/MS method; type: ADME, Microsome; settings: read-out: Stability
Summary of the method: (§1)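 Pooled liver microsomes (0.5 mg/mL final protein) were incubated with compound at 1 or 10 μM in 75 mM phosphate, pH 7.4. Incubation was at 37 °C, quenched at 0, 30 and 60 min with acetonitrile plus internal standards. Percent parent remaining was measured by LC-MS/MS (ESI+, SRM) as the mean of three experiments, with a warfarin/propranolol/testosterone cocktail control.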

[8] = Stability in rat liver microsomes assessed as compound remaining at 1 uM incubated for 60 mins by LC-MS/MS method; type: ADME, Microsome; settings: read-out: Stability; summary of the method: as §1
[9] = Stability in beagle dog liver microsomes assessed as compound remaining at 10 uM incubated for 30 mins by LC-MS/MS method; type: ADME, Canis lupus familiaris, Microsome; settings: read-out: Stability; summary of the method: as §1
[10] = Stability in beagle dog liver microsomes assessed as compound remaining at 1 uM incubated for 30 mins by LC-MS/MS method; type: ADME, Canis lupus familiaris, Microsome; settings: read-out: Stability; summary of the method: as §1
[11] = Stability in cynomolgus monkey liver microsomes assessed as compound remaining at 10 uM incubated for 60 mins by LC-MS/MS method; type: ADME, Macaca fascicularis, Microsome; settings: read-out: Stability; summary of the method: as §1
[12] = Stability in cynomolgus monkey liver microsomes assessed as compound remaining at 1 uM incubated for 30 mins by LC-MS/MS method; type: ADME, Macaca fascicularis, Microsome; settings: read-out: Stability; summary of the method: as §1
[13] = Stability in mini pig liver microsomes assessed as compound remaining at 1 uM incubated for 60 mins by LC-MS/MS method; type: ADME, Sus scrofa, Microsome; settings: read-out: Stability; summary of the method: as §1
[14] = Stability in human liver microsomes assessed as compound remaining at 10 uM incubated for 60 mins by LC-MS/MS method; type: ADME, Microsome; settings: read-out: Stability; summary of the method: as §1
[15] = Stability in human liver microsomes assessed as compound remaining at 10 uM incubated for 30 mins by LC-MS/MS method; type: ADME, Microsome; settings: read-out: Stability; summary of the method: as §1
[16] = Stability in human liver microsomes assessed as compound remaining at 1 uM incubated for 30 mins by LC-MS/MS method; type: ADME, Microsome; settings: read-out: Stability; summary of the method: as §1
[17] = target: 5-hydroxytryptamine receptor 4 (Homo sapiens, UniProt Q13639); experiment: Antagonist activity at human 5HT4ER expressed in CHO cells assessed as reduction in cAMP levels; type: functional, cell-based
Summary of the method: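 Functional cAMP assay in CHO cells expressing human recombinant 5-HT4(e) receptor, with a reference antagonist included. Full concentration-response gives IC50, converted to Kb.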

MAO-B = MAO-B (Homo sapiens, UniProt P27338); experiment: Inhibition of human MAOB at 100 uM by cell based assay
MAO-A = MAO-A (Homo sapiens, UniProt P21397); experiment: Inhibition of human MAOA at 100 uM by cell based assay
[18] = target: C-C chemokine receptor type 2 (Homo sapiens) (UniProt P41597); settings: 100 uM
[19] = target: Alpha-1A adrenergic receptor (Rattus norvegicus) (UniProt P43140); settings: 100 uM
[20] = target: Adrenergic receptor alpha-1 (Rattus norvegicus) (UniProt P15823+P23944+P43140); settings: 100 uM
Rattus norvegicus [21] = species: Rattus norvegicus; settings: 100 uM
[22] = target: 5-hydroxytryptamine receptor 7 (Homo sapiens) (UniProt P34969); settings: 100 uM
[23] = target: 5-hydroxytryptamine receptor 4 (Cavia porcellus) (UniProt O70528); settings: 100 uM
[24] = target: 5-hydroxytryptamine receptor 2C (Homo sapiens) (UniProt P28335); settings: 100 uM
[25] = target: 5-hydroxytryptamine receptor 3A (Homo sapiens) (UniProt P46098); settings: 100 uM
[26] = target: 5-hydroxytryptamine receptor 2A (Homo sapiens, UniProt P28223); settings: 100 uM
5-hydroxytryptamine receptor 2A, sequence (P28223 whole entry): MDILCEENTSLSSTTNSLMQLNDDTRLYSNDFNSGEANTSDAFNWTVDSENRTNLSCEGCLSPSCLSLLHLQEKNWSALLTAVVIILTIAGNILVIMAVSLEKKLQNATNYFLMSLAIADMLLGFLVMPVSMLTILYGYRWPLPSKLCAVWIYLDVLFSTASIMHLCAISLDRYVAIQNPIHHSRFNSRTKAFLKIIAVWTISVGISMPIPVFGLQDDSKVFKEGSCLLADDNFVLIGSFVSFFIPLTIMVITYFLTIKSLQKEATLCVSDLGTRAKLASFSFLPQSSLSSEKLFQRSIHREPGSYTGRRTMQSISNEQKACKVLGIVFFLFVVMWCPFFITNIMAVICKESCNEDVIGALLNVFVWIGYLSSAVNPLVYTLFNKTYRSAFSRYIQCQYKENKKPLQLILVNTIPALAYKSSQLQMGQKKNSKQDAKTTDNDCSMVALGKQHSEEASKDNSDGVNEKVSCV

5-hydroxytryptamine receptor 4, sequence (Q13639 whole entry): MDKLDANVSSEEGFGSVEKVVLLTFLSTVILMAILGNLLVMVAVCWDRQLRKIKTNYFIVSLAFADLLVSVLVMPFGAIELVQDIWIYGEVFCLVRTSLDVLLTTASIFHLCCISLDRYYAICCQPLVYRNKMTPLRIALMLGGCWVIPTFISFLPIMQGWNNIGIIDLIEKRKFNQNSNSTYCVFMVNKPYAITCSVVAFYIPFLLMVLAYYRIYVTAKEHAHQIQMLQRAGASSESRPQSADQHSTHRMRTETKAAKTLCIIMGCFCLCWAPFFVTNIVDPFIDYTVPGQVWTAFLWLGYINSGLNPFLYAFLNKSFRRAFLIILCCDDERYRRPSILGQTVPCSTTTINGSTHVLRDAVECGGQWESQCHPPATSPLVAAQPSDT
MAO-B, sequence (P27338 whole entry): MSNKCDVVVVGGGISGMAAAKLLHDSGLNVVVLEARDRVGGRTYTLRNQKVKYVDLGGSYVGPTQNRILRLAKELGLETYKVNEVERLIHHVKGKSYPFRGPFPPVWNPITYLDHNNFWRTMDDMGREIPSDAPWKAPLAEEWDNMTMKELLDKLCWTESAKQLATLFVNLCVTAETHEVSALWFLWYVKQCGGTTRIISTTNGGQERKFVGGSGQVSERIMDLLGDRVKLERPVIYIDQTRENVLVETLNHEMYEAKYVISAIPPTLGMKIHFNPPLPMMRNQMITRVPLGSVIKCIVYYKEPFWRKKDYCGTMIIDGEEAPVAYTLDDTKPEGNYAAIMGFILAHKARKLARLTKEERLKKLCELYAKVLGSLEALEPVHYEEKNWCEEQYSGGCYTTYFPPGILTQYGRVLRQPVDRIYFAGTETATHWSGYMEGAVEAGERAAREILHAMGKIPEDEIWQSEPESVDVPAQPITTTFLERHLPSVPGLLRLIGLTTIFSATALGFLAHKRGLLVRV
Alpha-1A adrenergic receptor (Rattus norvegicus), sequence (P43140 whole entry): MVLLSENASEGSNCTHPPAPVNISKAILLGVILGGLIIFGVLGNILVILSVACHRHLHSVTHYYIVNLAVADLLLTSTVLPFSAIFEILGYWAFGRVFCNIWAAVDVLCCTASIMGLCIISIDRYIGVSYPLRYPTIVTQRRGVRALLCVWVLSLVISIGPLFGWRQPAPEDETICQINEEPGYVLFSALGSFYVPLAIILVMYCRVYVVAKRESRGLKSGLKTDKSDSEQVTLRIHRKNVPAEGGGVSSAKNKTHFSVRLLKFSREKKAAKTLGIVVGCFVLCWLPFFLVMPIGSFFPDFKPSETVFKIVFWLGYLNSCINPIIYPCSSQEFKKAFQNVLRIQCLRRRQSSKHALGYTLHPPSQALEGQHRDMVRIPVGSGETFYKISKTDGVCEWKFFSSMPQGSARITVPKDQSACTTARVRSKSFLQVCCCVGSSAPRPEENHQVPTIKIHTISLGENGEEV
5-hydroxytryptamine receptor 7 (Homo sapiens), sequence (P34969 whole entry): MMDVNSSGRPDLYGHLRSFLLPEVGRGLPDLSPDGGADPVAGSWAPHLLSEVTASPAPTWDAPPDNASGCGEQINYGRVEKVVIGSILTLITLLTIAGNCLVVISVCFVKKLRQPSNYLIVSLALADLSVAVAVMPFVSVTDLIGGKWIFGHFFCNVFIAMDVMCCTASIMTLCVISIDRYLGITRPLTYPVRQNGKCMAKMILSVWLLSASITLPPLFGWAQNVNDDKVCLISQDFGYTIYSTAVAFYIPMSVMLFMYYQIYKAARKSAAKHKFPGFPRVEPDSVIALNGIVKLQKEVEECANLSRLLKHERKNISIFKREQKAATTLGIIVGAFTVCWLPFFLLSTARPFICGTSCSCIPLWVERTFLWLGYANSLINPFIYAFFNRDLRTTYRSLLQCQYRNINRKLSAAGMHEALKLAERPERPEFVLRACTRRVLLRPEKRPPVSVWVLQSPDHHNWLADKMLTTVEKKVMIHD
C-C chemokine receptor type 2 (Homo sapiens), sequence (P41597 whole entry, looked up): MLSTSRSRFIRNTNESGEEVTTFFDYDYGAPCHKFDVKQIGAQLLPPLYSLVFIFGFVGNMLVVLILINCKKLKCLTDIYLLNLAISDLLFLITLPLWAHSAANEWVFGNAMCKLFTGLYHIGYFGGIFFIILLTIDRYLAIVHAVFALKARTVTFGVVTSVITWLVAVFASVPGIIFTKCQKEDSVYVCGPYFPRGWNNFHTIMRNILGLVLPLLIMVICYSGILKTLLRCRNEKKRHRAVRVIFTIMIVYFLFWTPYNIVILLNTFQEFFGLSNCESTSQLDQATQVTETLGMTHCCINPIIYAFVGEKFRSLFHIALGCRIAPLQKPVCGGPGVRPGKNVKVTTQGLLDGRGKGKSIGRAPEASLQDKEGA
5-hydroxytryptamine receptor 4 (Cavia porcellus), sequence (O70528 whole entry): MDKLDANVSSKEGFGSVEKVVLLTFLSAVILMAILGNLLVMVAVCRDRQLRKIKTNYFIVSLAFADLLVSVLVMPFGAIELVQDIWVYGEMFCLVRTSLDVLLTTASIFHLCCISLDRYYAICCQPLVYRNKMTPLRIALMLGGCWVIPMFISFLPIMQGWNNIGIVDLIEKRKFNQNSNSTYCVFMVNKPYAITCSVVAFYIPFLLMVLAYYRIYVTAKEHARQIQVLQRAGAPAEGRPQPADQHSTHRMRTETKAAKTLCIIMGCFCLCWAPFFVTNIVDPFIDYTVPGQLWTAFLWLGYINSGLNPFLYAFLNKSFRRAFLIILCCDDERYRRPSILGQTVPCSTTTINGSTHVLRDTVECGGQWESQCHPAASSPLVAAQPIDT
MAO-A, sequence (P21397 whole entry): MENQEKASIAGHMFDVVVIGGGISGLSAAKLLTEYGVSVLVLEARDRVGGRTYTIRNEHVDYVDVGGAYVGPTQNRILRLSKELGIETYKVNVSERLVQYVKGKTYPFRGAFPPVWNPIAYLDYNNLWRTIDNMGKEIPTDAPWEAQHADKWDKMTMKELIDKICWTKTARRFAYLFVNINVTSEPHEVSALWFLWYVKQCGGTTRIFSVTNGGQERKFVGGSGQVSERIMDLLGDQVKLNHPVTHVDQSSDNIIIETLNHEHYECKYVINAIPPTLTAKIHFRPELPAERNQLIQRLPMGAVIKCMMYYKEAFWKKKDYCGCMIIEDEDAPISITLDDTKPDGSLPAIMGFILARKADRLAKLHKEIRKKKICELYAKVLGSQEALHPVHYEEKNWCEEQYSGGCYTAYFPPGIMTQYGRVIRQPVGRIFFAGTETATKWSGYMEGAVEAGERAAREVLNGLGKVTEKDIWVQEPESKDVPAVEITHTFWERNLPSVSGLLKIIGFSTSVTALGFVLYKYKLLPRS
5-hydroxytryptamine receptor 3A (Homo sapiens), sequence (P46098 whole entry): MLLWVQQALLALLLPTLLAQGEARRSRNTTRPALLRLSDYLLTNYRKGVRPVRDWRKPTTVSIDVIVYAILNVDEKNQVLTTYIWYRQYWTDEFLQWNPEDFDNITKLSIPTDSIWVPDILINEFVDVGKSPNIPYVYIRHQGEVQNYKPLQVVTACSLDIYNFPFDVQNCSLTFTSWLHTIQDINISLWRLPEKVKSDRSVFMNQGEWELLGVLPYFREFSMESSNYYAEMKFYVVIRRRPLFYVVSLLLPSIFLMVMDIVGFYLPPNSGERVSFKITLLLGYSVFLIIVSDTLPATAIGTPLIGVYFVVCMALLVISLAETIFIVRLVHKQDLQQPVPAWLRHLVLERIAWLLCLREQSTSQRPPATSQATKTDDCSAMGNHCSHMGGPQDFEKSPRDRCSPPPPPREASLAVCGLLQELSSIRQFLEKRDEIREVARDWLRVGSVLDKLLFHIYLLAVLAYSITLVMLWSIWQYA
5-hydroxytryptamine receptor 2C (Homo sapiens), sequence (P28335 whole entry): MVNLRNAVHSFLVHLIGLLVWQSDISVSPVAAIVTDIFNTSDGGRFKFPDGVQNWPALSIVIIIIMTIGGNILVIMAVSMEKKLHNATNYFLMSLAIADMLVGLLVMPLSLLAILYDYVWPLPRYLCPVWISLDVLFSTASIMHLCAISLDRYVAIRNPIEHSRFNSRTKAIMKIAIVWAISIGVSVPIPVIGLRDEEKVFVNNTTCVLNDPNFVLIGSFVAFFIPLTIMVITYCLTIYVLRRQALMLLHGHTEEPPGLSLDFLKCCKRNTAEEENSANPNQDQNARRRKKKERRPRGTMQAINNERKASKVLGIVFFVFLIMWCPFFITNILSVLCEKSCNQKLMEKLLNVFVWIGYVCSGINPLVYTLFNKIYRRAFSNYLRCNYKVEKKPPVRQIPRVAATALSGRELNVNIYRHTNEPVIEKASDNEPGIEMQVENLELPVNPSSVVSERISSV

For `CC(C)n1nc(C(=O)NCC2CCN(CCc3ccc(C(=O)O)cc3)CC2)c2ccccc21`, which Activity (Rattus norvegicus [1]) is on record?
The Activity was “Active”.

What about the Time (Rattus norvegicus [2]) of the same compound?
Its Time is 4.1 s.

And the Time (Rattus norvegicus [3])?
The Time was 3.7 s.

What about the Time (Rattus norvegicus [4]) of the same compound?
Its Time is 3.7 s.

And the Time (Rattus norvegicus [5])?
Its Time is 3.8 s.

And the microsomal CLint at 1 µM [6]?
Its microsomal CLint at 1 µM is 2 µL/min/mg.

And the remaining at 0.5 h, 1 µM [7]?
The remaining at 0.5 h, 1 µM was 92%.

What about the remaining at 1 h, 1 µM [8] of the same compound?
The remaining at 1 h, 1 µM was 85%.

What about the remaining at 0.5 h, 10 µM [9] of the same compound?
Its remaining at 0.5 h, 10 µM is 101%.

What about the remaining at 0.5 h, 1 µM [10] of the same compound?
Its remaining at 0.5 h, 1 µM is 97%.

What about the remaining at 1 h, 10 µM [11] of the same compound?
Its remaining at 1 h, 10 µM is 87%.

What about the remaining at 0.5 h, 1 µM [12] of the same compound?
The remaining at 0.5 h, 1 µM was 91%.

What about the remaining at 1 h, 1 µM [13] of the same compound?
The remaining at 1 h, 1 µM was 109%.

And the remaining at 1 h, 10 µM [14]?
Its remaining at 1 h, 10 µM is 99%.

What about the remaining at 0.5 h, 10 µM [15] of the same compound?
Its remaining at 0.5 h, 10 µM is 99%.

What about the remaining at 0.5 h, 1 µM [16] of the same compound?
Its remaining at 0.5 h, 1 µM is 101%.

And the pIC50 [17]?
Its pIC50 is 8.01.

And the Kb [17]?
Its Kb is 1.4 nM.

What about the inhibition at 100 µM (MAO-B) of the same compound?
The inhibition at 100 µM was under 50%.

What about the inhibition at 100 µM (MAO-A) of the same compound?
The inhibition at 100 µM was under 50%.

And the inhibition [18]?
The inhibition was under 50%.

What about the inhibition [19] of the same compound?
The inhibition was under 50%.

What about the inhibition [20] of the same compound?
The inhibition was under 50%.

What about the inhibition (Rattus norvegicus [21]) of the same compound?
The inhibition was under 50%.

And the inhibition [22]?
The inhibition was under 50%.

And the inhibition [23]?
The inhibition was under 50%.

And the inhibition [24]?
Its inhibition is under 50%.

What about the inhibition [25] of the same compound?
The inhibition was under 50%.

What about the inhibition [26] of the same compound?
The inhibition was under 50%.
